Sampled rows, rich in hits. Any-hit rate of the full collection: about 1.8%.
ARNT TACC3 PPI: disrupts binding between human ARNT and TACC3 | AlphaScreen His-ARNT PAS-B/GST-TACC3 binding, luminescence; TACC3 fragment carries E629A point mutation | 390,000 compounds, 0.66% hits | inhibition, % at 9.99 µM;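 active = mean inhibition of replicates at least 50% and at least half of replicates each reaching 50%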;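 also: 0% = complete ARNT plus TACC3 wells and 100% = ARNT alone without TACC3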
mABHD4 FP: inhibits mouse alpha/beta hydrolase domain 4; Q8VD66; purified mABHD4, FP-Rh probe fluorescence polarization; inhibition, % at 8.92 µM; 370,000 compounds, 0.54% hits;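 active = inhibition exceeding the mean over every tested compound plus 3 SD, cut at about 30% in these data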;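 also: 0% = plate median of compound wells and 100% = S159A mutant with DMSO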
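Material: mouse ABHD4 enzyme, wild type; Benchmarks: S159A mutant high control, sample median low control; Buffer or medium: HEPES pH 7.0, NaCl, Pluronic buffer; Signal: fluorescence polarization; Read-out: percent inhibition of probe binding, normalized to plate controls; Timing: pre-incubation 45 min, probe exposure 60 min, at 25 °C; Dosing: 8.92 µM, single dose.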
TCR CD3 inh: inhibitors of human TCR-CD3 interaction | TAMRA-labeled TCR probe fluorescence, biochemical | inhibition, % at 9.4 µM | 360,000 compounds, 0.37% hits | AID 651800; in the data active = inhibition above about 19%;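 also: recombinant mutant TCR 2C K166C tagged with TAMRA read by polarization; 0% = receptor in buffer alone and 100% = receptor with positive control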
HTRA1 inh: HTRA1 (human) protease inhibition | Q92743 | recombinant HTRA1, FP-rhodamine activity-based probe, fluorescence polarization | inhibition, % at 5.96 µM | 340,000 compounds, 0.5% hits | AID 504803; in the data active = inhibition above about 36%;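 also: 0% = enzyme with DMSO and 100% = wells lacking enzyme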
Target sequence (Q92743 whole entry, looked up): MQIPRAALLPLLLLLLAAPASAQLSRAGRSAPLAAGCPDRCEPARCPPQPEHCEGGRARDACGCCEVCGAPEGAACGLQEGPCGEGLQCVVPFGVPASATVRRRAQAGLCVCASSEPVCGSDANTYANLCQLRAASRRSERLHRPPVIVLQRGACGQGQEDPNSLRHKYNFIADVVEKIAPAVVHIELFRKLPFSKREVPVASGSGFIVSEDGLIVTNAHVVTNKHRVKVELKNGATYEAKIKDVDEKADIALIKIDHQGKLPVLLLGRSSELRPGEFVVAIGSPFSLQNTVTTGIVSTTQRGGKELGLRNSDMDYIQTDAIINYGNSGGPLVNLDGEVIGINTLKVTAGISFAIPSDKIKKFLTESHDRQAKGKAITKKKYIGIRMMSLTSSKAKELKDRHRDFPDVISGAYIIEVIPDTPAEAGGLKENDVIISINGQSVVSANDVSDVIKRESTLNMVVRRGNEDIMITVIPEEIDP
SIAE inh: blocks human sialic acid acetylesterase. inhibition, % at 9.66 µM. SIAE FP-Rh probe binding, fluorescence polarization. 370,000 compounds, 0.69% hits. Q9HAT2;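 active = inhibition above a cutoff: mean of compounds within the control limits plus 3 SD of those, cut at about 17% in these data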;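 also: 0% = plate median of compound wells and 100% = probe without SIAE protein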
SIAE inh conf: human SIAE inhibition, confirmation. SIAE FP-Rh activity-based probe, fluorescence polarization. AID 1117263. shares compounds with SIAE inh. inhibition, % at 9.66 µM. 2,300 compounds, 13% hits;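 active = mean inhibition of the replicates above the hit cutoff set in the primary screen, cut at about 17% in these data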;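 also: 0% = SIAE with DMSO and probe and 100% = probe without SIAE; inhibitors lower polarization as more probe stays unbound to SIAE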
Numbers without * were called inactive; · = not tested or not shown.

SMILES	ARNT TACC3 PPI	mABHD4 FP	TCR CD3 inh	HTRA1 inh	SIAE inh	SIAE inh conf
Nc1cccc2c3c(oc12)CCCC3	5	6	6	23	18*	4
Cc1ccccc1P(=O)(CO)c1ccccc1C	-14	1	-10	1	178*	3
CCOC(=O)C1=C(O)/C(=C\c2ccc(CNS(=O)(=O)c3ccc(Br)cc3)o2)N=C1C	-5	23	0	18	18*	5
C[C@H]1CN([C@@H](C)CO)C(=O)c2c(c3ccccc3n2C)-c2ccccc2CO[C@@H]1CN(C)C(=O)Cc1ccccc1	6	·	·	·	·	·
O=C(Cc1c[nH]c2ccccc12)Nc1ccc(Nc2cccnc2)c(-c2ccc(Oc3ccccc3)cc2)c1	·	9	1	·	18*	6
c1coc(Cn2c(SCc3nc4ccccc4[nH]3)nnc2-c2cnccn2)c1	23	-1	2	-3	3	·
COc1ccc(NC(=O)N(C)C[C@H]2OCc3ccccc3-c3ccccc3C(=O)N([C@@H](C)CO)C[C@H]2C)cc1	6	·	·	·	·	·
Cc1ccc(S(=O)(=O)Nc2cccc3c2O[C@H](CN(C)S(C)(=O)=O)[C@H](C)CN([C@H](C)CO)C3=O)cc1	41	·	·	·	·	·
CC(=O)Oc1c2occc2cc2ccc(=O)oc12	-3	14	0	14	20*	2
CSc1ccc(/C=C/C(=O)c2ccc(NC(=O)C(C)C)cc2)cc1	-10	-44	12	-73	-33	·
NC(=S)NNc1ccnc2cc(Cl)ccc12	8	14	-9	0	20*	2
C[C@H](CO)N1C[C@H](C)[C@H](CN(C)C(=O)Nc2ccc(F)cc2)OCCCC[C@H](C)Oc2ccc(NC(=O)CCCN(C)C)cc2C1=O	-1	·	·	·	·	·
COc1ccc(Nc2nc(C)nc3c2nnn3Cc2ccccc2)cc1OC	-2	-4	-5	-6	17*	-4
CC(C)CC#Cc1cnc2c(c1)C(=O)N([C@@H](C)CO)C[C@H](C)[C@@H](CN(C)C(=O)c1cccnc1)O2	-5	·	·	·	·	·
O=C(c1ccc(N2C(=O)CCC2=O)cc1)N1CCCSC1=Nc1ccccc1	·	6	5	-5	29*	5
COc1ccccc1Nc1ccc(NC(=O)c2cccc([N+](=O)[O-])c2C)cc1	1	5	-5	20	18*	5
Cc1noc(C)c1NC(=O)Nc1ccc2c(c1)C(=O)N([C@H](C)CO)C[C@H](C)[C@@H](CN(C)Cc1ccc(Cl)c(Cl)c1)O2	8	·	·	·	·	·
C[C@H]1CN([C@@H](C)CO)C(=O)Cc2cc(NS(C)(=O)=O)ccc2O[C@H]1CN(C)C(=O)Nc1cccc2ccccc12	-14	·	·	·	·	·
CC(Oc1cccc(Cl)c1)C(=O)Nc1ccncc1 (configuration not stated)	-1	5	3	2	0	·
O=C(O)c1ccc(O)c2ncccc12	·	3	-4	·	2	·
O=C(NCCCN1CCOCC1)c1ccc(S(=O)(=O)Nc2ccccc2F)cc1	-3	3	0	-1	17*	-2
O=C(CCN1CCCCC1)NCC[C@@H]1CC[C@H](NC(=O)C2CC2)[C@@H](CO)O1	-8	·	·	·	·	·
O=C(Cc1cn(Cc2ccccc2)c2ccccc12)Nc1ccc(Nc2cccnc2)c(Br)c1	·	16	-3	·	18*	16
CO[C@@H]1CN(C)C(=O)c2ccc(NC(=O)NC(C)C)cc2OC[C@@H](C)N(C(=O)NC(C)C)C[C@@H]1C	-8	·	·	·	·	·
O=C(c1ccc2c3n(nc2c1)-c1ccccc1CO3)N1CCCCC1	-15	12	1	-8	17*	-2
SMILES	ARNT TACC3 PPI	mABHD4 FP	TCR CD3 inh	HTRA1 inh	SIAE inh	SIAE inh conf
C[C@H](CO)N1C[C@H](C)[C@H](CN(C)Cc2cccc3c2OCCCO3)OCc2cn(nn2)CCCC1=O	3	·	·	·	·	·
Fc1ccc2nc(Nc3nc4cc5c(cc4s3)OCCO5)sc2c1	5	12	-8	-15	32*	6
C[C@H](CO)N1C[C@H](C)[C@@H](CN(C)C(=O)Nc2ccc(F)cc2)OCCCC[C@H](C)Oc2ccc(NC(=O)CCCN(C)C)cc2C1=O	-5	·	·	·	·	·
C[C@@H]1CN([C@H](C)CO)C(=O)c2cc(NC(=O)Nc3ccc4c(c3)OCO4)ccc2O[C@@H](C)CCCCO[C@H]1CN(C)Cc1ccc(C(F)(F)F)cc1	-1	·	·	·	·	·
O=C(CSc1nnc(SCc2ccccc2Cl)s1)N/N=C/c1c[nH]c2ccccc12	-2	-5	8	2	28*	9
C[C@]1(C(=O)NCCN2CCOCC2)C=C[C@@H](Cc2ccccc2)N1C(=O)c1ccccc1	-8	-1	3	19	21*	-2

Source: PubChem BioAssay
